Assay results published in ChEMBL document CHEMBL2311431, “Synthesis and biological evaluation of some 5-arylidene-2-(1,3-thiazol-2-ylimino)-1,3-thiazolidin-4-ones as dual anti-inflammatory/antimicrobial agents” (Bioorg Med Chem, 2013).
≈ marks a conversion by molar mass, not a printed value.

System: Talaromyces funiculosus
Assay: Antifungal activity against Penicillium funiculosum ATCC 36839 after 72 hrs by serial dilution technique
Type: functional
Details: ATCC 36839, 72 h
Method in brief: (§1)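 Serial dilution in malt broth; compounds from 1 mg/ml stocks in 5% DMSO; 72 h at 28 °C. MIC is the lowest concentration with no visible growth under a binocular microscope. Run in duplicate, repeated three times.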

Compound	MIC [µM]
COc1ccc(OC)c(/C=C2\S/C(=N/c3nccs3)NC2=O)c1	7.3 (≈ 2.54 µg/mL)
O=C1N/C(=N\c2nc(-c3ccccc3)cs2)S/C1=C\c1ccc(Cl)cc1	20.5 (≈ 8.16 µg/mL)

Target: T1, Prostaglandin G/H synthase 1 (Ovis aries) (UniProt P05979)
T1 sequence (whole entry): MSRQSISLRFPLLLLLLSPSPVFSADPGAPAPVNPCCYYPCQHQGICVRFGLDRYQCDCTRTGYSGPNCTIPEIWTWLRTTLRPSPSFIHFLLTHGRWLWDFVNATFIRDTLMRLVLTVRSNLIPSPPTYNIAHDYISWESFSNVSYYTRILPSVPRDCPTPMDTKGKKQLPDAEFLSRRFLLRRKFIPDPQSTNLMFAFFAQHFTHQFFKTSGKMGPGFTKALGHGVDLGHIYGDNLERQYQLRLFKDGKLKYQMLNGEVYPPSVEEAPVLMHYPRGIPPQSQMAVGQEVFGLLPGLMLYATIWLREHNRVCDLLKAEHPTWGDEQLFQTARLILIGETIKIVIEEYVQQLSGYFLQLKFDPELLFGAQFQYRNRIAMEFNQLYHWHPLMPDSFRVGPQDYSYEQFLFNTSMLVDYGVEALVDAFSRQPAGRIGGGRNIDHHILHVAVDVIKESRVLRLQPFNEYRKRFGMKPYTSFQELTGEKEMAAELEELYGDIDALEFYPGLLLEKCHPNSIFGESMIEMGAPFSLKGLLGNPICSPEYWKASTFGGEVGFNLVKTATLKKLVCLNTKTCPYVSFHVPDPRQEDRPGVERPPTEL
Assay: Inhibition of ovine COX1 assessed as inhibition of PGF2a production by enzyme immunoassay
Set-up: concentration or dose not given beside the values
Details: concentration not given here
Method in brief: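 Ovine COX-1 from a commercial screening kit, tested with 0.1 µM arachidonic acid, which is below the saturating level. COX-derived PGH2 is reduced by SnCl2 to PGF2a, quantified by enzyme immunoassay with a broad prostaglandin antibody. At least triplicate.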

Compound	inhibition [%]
COc1ccc(OC)c(/C=C2\S/C(=N/c3nccs3)NC2=O)c1	85
O=C1N/C(=N\c2nc(-c3ccccc3)cs2)S/C1=C\c1ccc(Cl)cc1	78

System: Aspergillus flavus
Assay: Fungicidal activity against Aspergillus flavus ATCC 9643 after 72 hrs by serial subcultivation method
Type: functional
Details: ATCC 9643, 72 h

Compound	MFC [µM]
COc1ccc(OC)c(/C=C2\S/C(=N/c3nccs3)NC2=O)c1	348 (≈ 121 µg/mL)
O=C1N/C(=N\c2nc(-c3ccccc3)cs2)S/C1=C\c1ccc(Cl)cc1	27.3 (≈ 10.9 µg/mL)

System: Aspergillus fumigatus
Assay: Fungicidal activity against Aspergillus fumigatus after 72 hrs by serial subcultivation method
Type: functional
Details: not given

Compound	MFC [µM]
COc1ccc(OC)c(/C=C2\S/C(=N/c3nccs3)NC2=O)c1	348 (≈ 121 µg/mL)
O=C1N/C(=N\c2nc(-c3ccccc3)cs2)S/C1=C\c1ccc(Cl)cc1	27.3 (≈ 10.9 µg/mL)

System: Aspergillus niger
Assay: Fungicidal activity against Aspergillus niger ATCC 6275 after 72 hrs by serial subcultivation method
Type: functional
Details: ATCC 6275, 72 h

Compound	MFC [µM]
COc1ccc(OC)c(/C=C2\S/C(=N/c3nccs3)NC2=O)c1	290 (≈ 101 µg/mL)
O=C1N/C(=N\c2nc(-c3ccccc3)cs2)S/C1=C\c1ccc(Cl)cc1	27.3 (≈ 10.9 µg/mL)

System: Staphylococcus aureus
Assay: Antibacterial activity against Staphylococcus aureus ATCC 6538 after 24 hr by microdilution test
Type: functional
Details: ATCC 6538, 24 h
Method in brief: (§2)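 Broth microdilution in LB medium, about 1.0×10^4 cfu per well; compounds from 1 mg/ml stocks in 5% DMSO. Incubated 24 h. MIC is the lowest concentration with no visible growth under a binocular microscope. Run in duplicate, repeated three times.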

Compound	MIC [µM]
COc1ccc(OC)c(/C=C2\S/C(=N/c3nccs3)NC2=O)c1	232 (≈ 80.6 µg/mL)
O=C1N/C(=N\c2nc(-c3ccccc3)cs2)S/C1=C\c1ccc(Cl)cc1	50 (≈ 19.9 µg/mL)

Target: not listed separately
Assay: Inhibition of soybean lipoxygenase assessed as inhibition of sodium linolate conversion to 13-hydroperoxylinoleic acid after 4 mins by spectrophotometry
Set-up: species or system Glycine max
Details: read-out: IC50

Compound	IC50 [µM]
COc1ccc(OC)c(/C=C2\S/C(=N/c3nccs3)NC2=O)c1	52
O=C1N/C(=N\c2nc(-c3ccccc3)cs2)S/C1=C\c1ccc(Cl)cc1	54

System: Listeria monocytogenes
Assay: Bactericidal activity against Listeria monocytogenes NCTC 7973 after 72 hrs by serial subcultivation method
Type: functional
Details: NCTC 7973, 72 h

Compound	MBC [µM]
COc1ccc(OC)c(/C=C2\S/C(=N/c3nccs3)NC2=O)c1	230 (≈ 79.9 µg/mL)
O=C1N/C(=N\c2nc(-c3ccccc3)cs2)S/C1=C\c1ccc(Cl)cc1	100 (≈ 39.8 µg/mL)

System: Aspergillus flavus
Assay: Antifungal activity against Aspergillus flavus ATCC 9643 after 72 hrs by serial dilution technique
Type: functional
Details: ATCC 9643, 72 h
Method in brief: as §1

Compound	MIC [µM]
COc1ccc(OC)c(/C=C2\S/C(=N/c3nccs3)NC2=O)c1	290 (≈ 101 µg/mL)
O=C1N/C(=N\c2nc(-c3ccccc3)cs2)S/C1=C\c1ccc(Cl)cc1	13.7 (≈ 5.45 µg/mL)

System: Aspergillus fumigatus
Assay: Antifungal activity against Aspergillus fumigatus after 72 hrs by serial dilution technique
Type: functional
Details: not given
Method in brief: as §1

Compound	MIC [µM]
COc1ccc(OC)c(/C=C2\S/C(=N/c3nccs3)NC2=O)c1	233 (≈ 80.9 µg/mL)
O=C1N/C(=N\c2nc(-c3ccccc3)cs2)S/C1=C\c1ccc(Cl)cc1	13.7 (≈ 5.45 µg/mL)

System: Staphylococcus aureus
Assay: Bactericidal activity against Staphylococcus aureus ATCC 6538 after 72 hrs by serial subcultivation method
Type: functional
Details: ATCC 6538, 72 h

Compound	MBC [µM]
COc1ccc(OC)c(/C=C2\S/C(=N/c3nccs3)NC2=O)c1	348 (≈ 121 µg/mL)
O=C1N/C(=N\c2nc(-c3ccccc3)cs2)S/C1=C\c1ccc(Cl)cc1	100 (≈ 39.8 µg/mL)

System: Aspergillus niger
Assay: Antifungal activity against Aspergillus niger ATCC 6275 after 72 hrs by serial dilution technique
Type: functional
Details: ATCC 6275, 72 h
Method in brief: as §1

Compound	MIC [µM]
COc1ccc(OC)c(/C=C2\S/C(=N/c3nccs3)NC2=O)c1	232 (≈ 80.6 µg/mL)
O=C1N/C(=N\c2nc(-c3ccccc3)cs2)S/C1=C\c1ccc(Cl)cc1	13.7 (≈ 5.45 µg/mL)

System: Escherichia coli
Assay: Bactericidal activity against Escherichia coli ATCC 35210 after 72 hrs by serial subcultivation method
Type: functional
Details: ATCC 35210, 72 h

Compound	MBC [µM]
COc1ccc(OC)c(/C=C2\S/C(=N/c3nccs3)NC2=O)c1	464 (≈ 161 µg/mL)
O=C1N/C(=N\c2nc(-c3ccccc3)cs2)S/C1=C\c1ccc(Cl)cc1	50 (≈ 19.9 µg/mL)

System: Trichoderma viride
Assay: Fungicidal activity against Trichoderma viride IAM 5061 after 72 hrs by serial subcultivation method
Type: functional
Details: IAM 5061, 72 h

Compound	MFC [µM]
COc1ccc(OC)c(/C=C2\S/C(=N/c3nccs3)NC2=O)c1	348 (≈ 121 µg/mL)
O=C1N/C(=N\c2nc(-c3ccccc3)cs2)S/C1=C\c1ccc(Cl)cc1	27.3 (≈ 10.9 µg/mL)

System: Penicillium ochrochloron
Assay: Antifungal activity against Penicillium ochrochloron ATCC 9112 after 72 hrs by serial dilution technique
Type: functional
Details: ATCC 9112, 72 h
Method in brief: as §1

Compound	MIC [µM]
COc1ccc(OC)c(/C=C2\S/C(=N/c3nccs3)NC2=O)c1	58 (≈ 20.2 µg/mL)
O=C1N/C(=N\c2nc(-c3ccccc3)cs2)S/C1=C\c1ccc(Cl)cc1	13.7 (≈ 5.45 µg/mL)

System: Pseudomonas aeruginosa
Assay: Bactericidal activity against Pseudomonas aeruginosa ATCC 27853 after 72 hrs by serial subcultivation method
Type: functional
Details: ATCC 27853, 72 h

Compound	MBC [µM]
COc1ccc(OC)c(/C=C2\S/C(=N/c3nccs3)NC2=O)c1	406 (≈ 141 µg/mL)
O=C1N/C(=N\c2nc(-c3ccccc3)cs2)S/C1=C\c1ccc(Cl)cc1	100 (≈ 39.8 µg/mL)

System: Mus musculus
Assay: Antiinflammatory activity in AKR mouse assessed as inhibition of carrageenan-induced paw edema at 0.01 mmol/kg, ip measured after 3.5 hrs of carrageenan-challenge
Type: functional
Details: not given
Method in brief: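 AKR mice of both sexes (pregnant females excluded), 6-10 per group, fasted during the experiment. Edema induced by intradermal 0.05 mL of 2% carrageenin into the right hind paw. Compound given at 0.01 mmol/kg ip, suspended in water with Tween-80, at the same time as carrageenin.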

Compound	inhibition in vivo at 10 µmol/kg [%]
COc1ccc(OC)c(/C=C2\S/C(=N/c3nccs3)NC2=O)c1	26
O=C1N/C(=N\c2nc(-c3ccccc3)cs2)S/C1=C\c1ccc(Cl)cc1	27.3

System: Micrococcus flavus
Assay: Antibacterial activity against Micrococcus flavus ATCC 10240 after 24 hr by microdilution test
Type: functional
Details: ATCC 10240, 24 h
Method in brief: as §2

Compound	MIC [µM]
COc1ccc(OC)c(/C=C2\S/C(=N/c3nccs3)NC2=O)c1	232 (≈ 80.6 µg/mL)
O=C1N/C(=N\c2nc(-c3ccccc3)cs2)S/C1=C\c1ccc(Cl)cc1	25 (≈ 9.95 µg/mL)

System: Escherichia coli
Assay: Antibacterial activity against Escherichia coli ATCC 35210 after 24 hr by microdilution test
Type: functional
Details: ATCC 35210, 24 h
Method in brief: as §2

Compound	MIC [µM]
COc1ccc(OC)c(/C=C2\S/C(=N/c3nccs3)NC2=O)c1	406 (≈ 141 µg/mL)
O=C1N/C(=N\c2nc(-c3ccccc3)cs2)S/C1=C\c1ccc(Cl)cc1	50 (≈ 19.9 µg/mL)

System: Listeria monocytogenes
Assay: Antibacterial activity against Listeria monocytogenes NCTC 7973 after 24 hr by microdilution test
Type: functional
Details: NCTC 7973, 24 h
Method in brief: as §2

Compound	MIC [µM]
COc1ccc(OC)c(/C=C2\S/C(=N/c3nccs3)NC2=O)c1	58 (≈ 20.2 µg/mL)
O=C1N/C(=N\c2nc(-c3ccccc3)cs2)S/C1=C\c1ccc(Cl)cc1	50 (≈ 19.9 µg/mL)

System: Talaromyces funiculosus
Assay: Fungicidal activity against Penicillium funiculosum ATCC 36839 after 72 hrs by serial subcultivation method
Type: functional
Details: ATCC 36839, 72 h

Compound	MFC [µM]
COc1ccc(OC)c(/C=C2\S/C(=N/c3nccs3)NC2=O)c1	58 (≈ 20.2 µg/mL)
O=C1N/C(=N\c2nc(-c3ccccc3)cs2)S/C1=C\c1ccc(Cl)cc1	27.3 (≈ 10.9 µg/mL)

System: Micrococcus flavus
Assay: Bactericidal activity against Micrococcus flavus ATCC 10240 after 72 hrs by serial subcultivation method
Type: functional
Details: ATCC 10240, 72 h

Compound	MBC [µM]
COc1ccc(OC)c(/C=C2\S/C(=N/c3nccs3)NC2=O)c1	290 (≈ 101 µg/mL)
O=C1N/C(=N\c2nc(-c3ccccc3)cs2)S/C1=C\c1ccc(Cl)cc1	25 (≈ 9.95 µg/mL)

System: Bacillus cereus
Assay: Bactericidal activity against Bacillus cereus clinical isolate after 72 hrs by serial subcultivation method
Type: functional
Details: not given

Compound	MBC [µM]
COc1ccc(OC)c(/C=C2\S/C(=N/c3nccs3)NC2=O)c1	348 (≈ 121 µg/mL)
O=C1N/C(=N\c2nc(-c3ccccc3)cs2)S/C1=C\c1ccc(Cl)cc1	50 (≈ 19.9 µg/mL)

System: Mus musculus
Assay: Acute toxicity in AKR mouse up to 0.5 mmol/kg, ip
Type: organism-based
Details: in vivo

Compound	Activity
COc1ccc(OC)c(/C=C2\S/C(=N/c3nccs3)NC2=O)c1	Non-toxic
O=C1N/C(=N\c2nc(-c3ccccc3)cs2)S/C1=C\c1ccc(Cl)cc1	Non-toxic

System: Trichoderma viride
Assay: Antifungal activity against Trichoderma viride IAM 5061 after 72 hrs by serial dilution technique
Type: functional
Details: IAM 5061, 72 h
Method in brief: as §1

Compound	MIC [µM]
COc1ccc(OC)c(/C=C2\S/C(=N/c3nccs3)NC2=O)c1	58 (≈ 20.2 µg/mL)
O=C1N/C(=N\c2nc(-c3ccccc3)cs2)S/C1=C\c1ccc(Cl)cc1	13.7 (≈ 5.45 µg/mL)

System: Penicillium ochrochloron
Assay: Fungicidal activity against Penicillium ochrochloron ATCC 9112 after 72 hrs by serial subcultivation method
Type: functional
Details: ATCC 9112, 72 h

Compound	MFC [µM]
COc1ccc(OC)c(/C=C2\S/C(=N/c3nccs3)NC2=O)c1	116 (≈ 40.3 µg/mL)
O=C1N/C(=N\c2nc(-c3ccccc3)cs2)S/C1=C\c1ccc(Cl)cc1	27.3 (≈ 10.9 µg/mL)

System: Bacillus cereus
Assay: Antibacterial activity against Bacillus cereus clinical isolate after 24 hr by microdilution test
Type: functional
Details: not given
Method in brief: as §2

Compound	MIC [µM]
COc1ccc(OC)c(/C=C2\S/C(=N/c3nccs3)NC2=O)c1	232 (≈ 80.6 µg/mL)
O=C1N/C(=N\c2nc(-c3ccccc3)cs2)S/C1=C\c1ccc(Cl)cc1	25 (≈ 9.95 µg/mL)

System: Pseudomonas aeruginosa
Assay: Antibacterial activity against Pseudomonas aeruginosa ATCC 27853 after 24 hr by microdilution test
Type: functional
Details: ATCC 27853, 24 h
Method in brief: as §2

Compound	MIC [µM]
COc1ccc(OC)c(/C=C2\S/C(=N/c3nccs3)NC2=O)c1	290 (≈ 101 µg/mL)
O=C1N/C(=N\c2nc(-c3ccccc3)cs2)S/C1=C\c1ccc(Cl)cc1	50 (≈ 19.9 µg/mL)
